Screening data from PubChem BioAssay.
In the library only some 1.2% were active in any assay of this set; here they are far more common.
ASAP1 inh: inhibitors of human ASAP1 ArfGAP activity, primary screen, biochemical, fluorescence polarization; Arf-GAP with SH3 domain, ANK repeat and PH domain-containing protein 1 (Homo sapiens), …; ASAP1-stimulated ARF1 GTP hydrolysis, GDP FP detection; inhibition, % at 16.5 µM; hit rate 0.19% among 360,000; AID 624377, 2012; in the data active = inhibition above about 25%;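 note: 0% = vehicle with enzyme and substrate and 100% = no enzyme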
Yeast superoxide: reduction of superoxide in aged yeast, primary screen, HTS; S. cerevisiae aged cells, superoxide DHE fluorescence; active compounds read low; superoxide response (% of plate mean), % at 10 µM; hit rate 0.18% among 330,000;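 active = superoxide response under a set limit, about three screen SD below normal, cut at about 65% in these data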;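 note: yeast aged for seven days with compound at 30 °C before DHE staining; 100% = average MFI of all compound-treated wells on the plate with controls excluded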
LANA-H2A inh: blockers of LANA interaction with H2A/H2B – biochemical, FP readout, HTS, primary screen | Protein LANA1 (Human herpesvirus 8 type P (isolate GK18)), Q9QR71 | cell-free LANA-H2A/H2B peptide, fluorescence polarization | inhibition, % (no concentration beside the values) | hit rate 0.6% among 320,000 | AID 2629, 2010; in the data active = inhibition mostly above about 10%, no sharp cut-off; inactive = mostly below about 6.7%
ARFGAP1 inh: inhibitors of rat ARFGAP1 GAP activity, primary screen, biochemical, fluorescence polarization, GDP tracer. ADP-ribosylation factor GTPase-activating protein 1 (Rattus norvegicus), Q62848. AID 651572, 2012. inhibition, % at 16.5 µM. Arfgap1-stimulated ARF1 GTP hydrolysis, GDP FP detection. hit rate 0.26% among 360,000;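 active = inhibition above a per-plate limit, mean inhibition of low control wells plus 3 SD, cut at about 25% in these data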;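 note: 0% = DMSO wells with enzyme and 100% = wells lacking Arfgap1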
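Assay system: purified rat His6-Arfgap1 residues 1-136 (GAP domain); Reagent: human Δ17 ARF1 bound to GTP; Dosing: 16.5 µM single point, 1.26% DMSO; Times: GTP hydrolysis reaction 2 h at 25 °C; Signal: FP, GDP Alexa 633 tracer displaced from anti-GDP antibody, 620/688 nm; Measure: % inhibition from polarization.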
procasp3 activ: activators of human procaspase-3 D3A mutant, primary screen, biochemical, absorbance, PC-3 D3A mutant, single concentration | Caspase-3 (Homo sapiens), P42574 | recombinant procaspase-3 D3A, Ac-DEVD-pNA absorbance 405 nm | activation, % at 8.5 µM | hit rate 0.11% among 330,000;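 active = activation above the mean of all tested compounds plus 3 SD, cut at about 21% in these data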;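 note: 0% = DMSO alone and 100% = DMSO wells spiked with extra 5 µM PC-3 D3A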
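material = Procaspase-3 D3A mutant | probe or stimulus = Ac-DEVD-pNA | compound = single dose, 8.5 µM nominal compound, 0.8% DMSO | timing = 1 h preincubation, 2 h reaction | measured by = 405 nm absorbance of p-nitroaniline, reads at 0 and 120 min | benchmarks = DMSO-only low control, 5 µM PC-3 D3A high control | repeats = singlicate, each compound tested once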
procasp7 counter: procaspase-7 activators, primary screen, counter-screen for procaspase-3 activator project, biochemical, absorbance, HTS, human; Caspase-7 (Homo sapiens), P55210; recombinant procaspase-7, Ac-DEVD-pNA absorbance 405 nm; D23A/D198A/D206A triple mutant, cannot self-cleave; scale: DMSO 0, 5 µM enzyme 100; activation, % at 8.5 µM; hit rate 0.093% among 330,000; AID 463210, 2010;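 active = percent activation above the screen-wide mean plus 3 SD, cut at about 25% in these data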
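System: Uncleavable procaspase-7 mutant enzyme; Amount: 2 µM procaspase-7 mutant as dispensed; Schedule: 1 h compound preincubation, 2 h substrate cleavage, 25 °C; Measured by: 405 nm absorbance of p-nitroaniline; Evaluation: percent activation from buffer-corrected 0–120 min absorbance change; Control set: low DMSO alone, high DMSO plus 5 µM PC-7.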
CR mimetic CP: superoxide lowering in aged yeast cells, confirmation, cherry picked compounds; shares compounds with Yeast superoxide; S. cerevisiae aging, superoxide DHE fluorescence; active compounds read low; superoxide response (% of plate), % at 10 µM; hit rate 1% among 850;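 active = superoxide signal below 65% of the plate average of sample wells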;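 note: cells aged with compound for 7 days at 30 degrees C before staining; 100% equals mean DHE fluorescence of all compound wells on the plate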
DHE counter: DHE quenching or ROS scavenging interference in aged yeast, artefact control for yeast caloric restriction mimetic project, S. cerevisiae BY4741, flow cytometry. fluorescence response, % at 10 µM. DHE fluorescence; active compounds read low. shares compounds with Yeast superoxide. 850 tested, under 10 active;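 active = fluorescence response below 15%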;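 note: percent of the mean fluorescence averaged over all compound wells on the plate; lower means stronger quenching of DHE signal or ROS scavenging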
* marks the source's active call; other numbers are inactive results; x = not tested or not shown; ! = not confirmed by another sample.

SMILES | ASAP1 inh | Yeast superoxide | LANA-H2A inh | ARFGAP1 inh | procasp3 activ | procasp7 counter | others
Cc1ccc(S(=O)(=O)N2[C@@H](CCO)OC[C@H]2C(C)C)cc1 | 13 | x | x | -10 | x | x
COc1cc(Cl)c(S(=O)(=O)N2CCCC2)cc1Cl | -3 | 87 | -2 | -16 | 1 | 4 | CR mimetic CP=92;DHE counter=97
CCOC(=O)c1ccc(NC(=O)Nc2ccn(C)n2)cc1 | x | 63* | -1 | x | -4 | -3 | CR mimetic CP=103;DHE counter=96
Cc1nc2cc(-c3ccc(F)cc3)[nH]n2c(=O)c1C | 3 | 95 | 3 | -4 | 5 | 1 | CR mimetic CP=108;DHE counter=94
CCOC(=O)C(C(=O)Nc1ccc(C)cc1)C1CCCCC1 (stereo not drawn) | -13 | 86 | -4 | -7 | 3 | -7
CCCCNC(=O)/C(C#N)=c1\s/c(=C\c2ccccc2OC(F)F)c(=O)n1CCCOC | -3 | 65* | -22 | -12 | -3 | 4 | CR mimetic CP=118;DHE counter=104
Cc1c(F)cccc1NS(=O)(=O)c1ccccc1C#N | -12 | 90 | 1 | 5 | 0 | 2 | CR mimetic CP=105;DHE counter=92
O=C(/C=C/c1ccc([N+](=O)[O-])cc1)NCCN1C(=O)S/C(=C\c2ccc(F)cc2)C1=O | -2 | 101 | 0 | 1 | 3 | 6
COc1cc(NC(=O)NCC2CCN(Cc3ccccc3Cl)CC2)cc(OC)c1OC | 14 | 41* | 1 | 9 | -5 | 3 | CR mimetic CP=101;DHE counter=93
Nc1c(NCc2ccccc2)c(=O)c1=O | 1 | 63* | 4 | -4 | -8 | 6 | CR mimetic CP=96;DHE counter=91
Cc1cc(NC(=O)CSc2nnc(-c3ccco3)o2)no1 | 7 | 105 | 7 | 9 | 1 | -5
CCOC(=O)C/C(C)=N/NC(=O)c1cccs1 | x | 63* | -1 | x | 13 | 1 | CR mimetic CP=113;DHE counter=99
NS(=O)(=O)c1ccc(CCNC(=O)C(=O)NCC2OCCN2S(=O)(=O)c2cc(F)ccc2F)cc1 (stereo not drawn) | 0 | 63* | 2 | 12 | -1 | -3 | CR mimetic CP=97;DHE counter=101
Cc1ccc(OCc2nn3c(-c4ccco4)nnc3s2)cc1 | -7 | 101 | -7 | -5 | -1 | -40
CCCc1cc(C(=O)Nc2cccc([N+](=O)[O-])c2)cs1 | -2 | 65* | -1 | 2 | -6 | -9 | CR mimetic CP=95;DHE counter=98
Cn1c(N)c(C(=O)COC(=O)C2(c3ccc(Cl)cc3)CCCC2)c(=O)n(C)c1=O | -4 | 94 | 2 | 7 | 9 | -4
O=c1cc(-c2ccccc2)nc2cc(-c3ccc(Br)cc3)[nH]n12 | -22 | 53* | 2 | 0 | -1 | -5 | CR mimetic CP=95;DHE counter=96
COc1ccc(F)cc1S(=O)(=O)Nc1ccc(C)cc1 | 0 | 98 | 0 | -1 | -3 | 2 | CR mimetic CP=103;DHE counter=92
CCC(C)(C)c1ccc(OCCCC[n+]2ccccc2)c(C(C)(C)CC)c1 | 7 | 81 | 5 | -13 | 5 | 4 | CR mimetic CP=94;DHE counter=93
Cc1ccsc1C(=O)OCC(=O)N1CCc2ccccc2C1 | 4 | 101 | -8 | 17 | 7 | 6
OCCN(CCO)CC(O)Cn1c2ccccc2c2ccccc21 (stereo not drawn) | -2 | 124 | 4 | 14 | 0 | -7 | CR mimetic CP=91;DHE counter=99
C=C1CCC[C@]2(C)C[C@H]3OC(=O)C(CNCCN(CC)CC)[C@H]3CC12 (stereo partly drawn) | 2 | 56* | -9 | 5 | -2 | -14 | CR mimetic CP=96;DHE counter=95
Cc1nonc1OCCNCCNc1ccccc1[N+](=O)[O-] | -6 | 94 | 24* | 4 | 0 | 7
CCCCc1ccc(S(=O)(=O)N2CCN(C(=O)c3ccco3)CC2)cc1 | -19 | 112 | 3 | -2 | -2 | 5
O=C1c2cccc(O)c2C(=O)c2c(O)cc(CO)cc21 | x | 131 | 1 | x | 17 | -7
SMILES | ASAP1 inh | Yeast superoxide | LANA-H2A inh | ARFGAP1 inh | procasp3 activ | procasp7 counter | others
CC12C(=O)N(c3nccs3)C(=O)C1(C)C1CCC2O1 (stereo not drawn) | 4 | x | x | 15 | x | x
COc1ccc(S(=O)(=O)N2CC=C(C(=O)NC3CCCC3)CC2)cc1 | 1 | 63* | 1 | -22 | 4 | 3 | CR mimetic CP=103;DHE counter=93
COC1CCCN(C(=O)c2cccc(OC3CCN(S(C)(=O)=O)CC3)c2)C1 (stereo not drawn) | 4 | 100 | -1 | 1 | -1 | 5
c1ccc(-c2cccc(-c3ccccn3)n2)nc1 | x | 63* | 2 | x | 0 | 6 | CR mimetic CP=76;DHE counter=118
COc1ccc(S(=O)(=O)Nc2noc3ccccc23)cc1OC | -6 | 54* | -4 | 4 | 4 | 4 | CR mimetic CP=83;DHE counter=97
CCOC(=O)NC(=O)/C(C#N)=N\Nc1cccc(OC)c1 | 9 | 102 | 5 | 6 | 0 | -12 | CR mimetic CP=122;DHE counter=124
Cc1nc(-c2ccc(NC(=O)Cc3ccccc3)cc2)cs1 | -3 | 64* | 4 | -1 | -4 | -7 | CR mimetic CP=120;DHE counter=123
CCc1ccc(NC(=O)CCS(=O)(=O)c2ccc(Cl)cc2)cc1 | -16 | 51* | -4 | -1 | -4 | 18 | CR mimetic CP=84;DHE counter=95
CC(=O)c1ccc(NS(=O)(=O)c2ccc(N)cc2)cc1 | 2 | 89 | 2 | 4 | 0 | 1
CCOC(=O)NC(=O)/C(C#N)=N/Nc1c(F)cccc1F | -20 | 93 | x | 8 | 5 | 4 | CR mimetic CP=101;DHE counter=104
Cc1c(C(=O)O)sc2nc3n(c(=O)c12)CCCCC3 | 11 | 100 | 4 | 8 | 8 | 6
O=C(CN(c1ccc2c(c1)OCCO2)S(=O)(=O)c1ccccc1)NCc1ccc(Cl)cc1 | -2 | 62* | 3 | 4 | 3 | 7 | CR mimetic CP=102;DHE counter=91
CC(C)(C)c1ccc(C(=O)Nn2cnnc2)cc1 | -1 | 100 | -26 | -9 | 13 | 4
CCN(CC)c1ccc2nc3ccccc3[n+](CC)c2c1 | x | 65* | 1 | x | -7 | 0 | CR mimetic CP=82;DHE counter=108
COC(=O)CCCCCN1C(=O)NC(C2CC2)C(C(=O)OCc2ccccc2)=C1C (stereo not drawn) | 9 | 94 | -2 | 5 | -12 | 8
